Data set [1] can be described thus: melting temperature; fluorescence melt of hairpins on a sequencing array, two-state fit, raised by 9.35 °C to match UV melts. As to conditions: sodium 0.088 M. The method, boiled down:
(§1)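 In 50 mM Na-HEPES pH 8.0 containing 25 mM NaCl, hairpins from the library on a sequenced MiSeq flow cell were imaged for Cy3 fluorescence at 2.5 °C steps up to 60 °C, with Cy3 and quencher oligos annealed. After normalisation to pre-quench Cy3 and to control constructs, two-state fits with bootstrapping gave melting temperature and folding enthalpy. Four replicates were combined by inverse-variance weighting, and fitted temperatures were shifted up by 9.35 °C to match UV melts.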

Data set [2] is described as follows: folding enthalpy; higher = less favourable; fluorescence melt of hairpins on a sequencing array, two-state fit. The following applies: sodium 0.088 M. The method, boiled down:
as §1

For GCAACCGAAAGGTGTTGC ((((((....)))..))), the Tm in data set [1] was found to be 50 °C. Moreover, the folding enthalpy in data set [2] is -19 kcal/mol.

As to GCAACCGGAAACGGTCGC ((.((((....)))).)), the Tm in data set [1] was found to be 52.8 °C. In addition, the folding enthalpy in data set [2] is -29.8 kcal/mol.

For the sequence GCAACCTCGAAAGAGTGC (((..(((....)))))), the Tm in data set [1] stood at 36.9 °C. In data set [2], the folding enthalpy was -21.7 kcal/mol.

For GCAACGCGAAAGCATCGC ((.(.((....)).).)), the Tm in data set [1] is 39.2 °C. The folding enthalpy in data set [2] was -13.5 kcal/mol.

Regarding GCAACGCGAAAGCATGGC ((.(.((....)).).)), in data set [1], the Tm was found to be 33.8 °C. In data set [2], the folding enthalpy is -13.1 kcal/mol.

GCAACGCGAAAGCCGTGC (((..((....))..))): the Tm in data set [1] was 49 °C. Moreover, in data set [2], the folding enthalpy was -14.8 kcal/mol.

On to GCAACGCGAAAGCCTGGC ((.(.((....)).).)), for which the Tm in data set [1] was found to be 30.8 °C. Further, in data set [2], the folding enthalpy was -6.76 kcal/mol.

On to GCAACGCGAAAGCGTGC (((.(((....)))))), for which the Tm in data set [1] is 69.1 °C. In addition, the folding enthalpy in data set [2] is -14.2 kcal/mol.

With GCAACGCGAAAGCTATGC (((..((....))..))), the Tm in data set [1] was 36.8 °C. For the same sequence, the folding enthalpy in data set [2] is -11.6 kcal/mol.

On to GCAACGCGAAAGCTTCGC ((.(.((....)).).)), for which, in data set [1], the Tm is 30 °C. In data set [2], the folding enthalpy is -8.73 kcal/mol.

Consider GCAACGGGAAACCGCTGC (((.(((....))).))), for which the Tm in data set [1] was 51.5 °C. For the same sequence, in data set [2], the folding enthalpy is -44 kcal/mol.

Take GCAACTCGAAAGAGTGC (((.(((....)))))): the Tm in data set [1] was determined as 55.8 °C. Further, the folding enthalpy in data set [2] was -33.5 kcal/mol.

Regarding GCAACTGCGAAAGCATGC (((..(((....)))))), the Tm in data set [1] came out at 40.2 °C. Further, in data set [2], the folding enthalpy is -13.5 kcal/mol.

As for GCAACTGGAAACAGTTGC (((((((....))))))), the Tm in data set [1] was found to be 67.1 °C. Also, the folding enthalpy in data set [2] was -47.5 kcal/mol.

GCAAGAACGAAAGTTTGC (((..(((....)))))): the Tm in data set [1] turned out to be 42.7 °C. The folding enthalpy in data set [2] was -22.5 kcal/mol.

Turning to GCAAGAGGAAACTCTCGC ((.((((....)))).)), in data set [1], the Tm came to 37.6 °C. For the same sequence, the folding enthalpy in data set [2] is -25.6 kcal/mol.

On to GCAAGAGGAAACTCTTGC (((((((....))))))), for which the Tm in data set [1] was 64.9 °C. In addition, the folding enthalpy in data set [2] is -40.5 kcal/mol.

GCAAGCGAAAGCTCTGC ((((((....))).))): the Tm in data set [1] is 45.9 °C. For the same sequence, the folding enthalpy in data set [2] was -20 kcal/mol.

As for GCAAGCGGAAACGCCTGC (((.(((....))).))), the Tm in data set [1] was 54.2 °C. Also, the folding enthalpy in data set [2] was -17.1 kcal/mol.

In the case of GCAAGCGGAAACGCTCGC ((.((((....)))).)), the Tm in data set [1] is 52.7 °C. In addition, in data set [2], the folding enthalpy was -22.6 kcal/mol.

Turning to GCAAGCTCGAAAGAGTGC (((..(((....)))))), the Tm in data set [1] stood at 36.9 °C. In addition, the folding enthalpy in data set [2] is -16.9 kcal/mol.

As to GCAAGGCGAAAGCATAGC ((.(.((....)).).)), the Tm in data set [1] was 39.6 °C. The folding enthalpy in data set [2] was -14.8 kcal/mol.

Turning to GCAAGGCGAAAGCCAGGC ((..(((....)))..)), the Tm in data set [1] was determined as 52.2 °C. Moreover, in data set [2], the folding enthalpy was -18.8 kcal/mol.

Turning to GCAAGGCGAAAGCGTTGC ((((.((....)).)))), the Tm in data set [1] is 67.2 °C. For the same sequence, in data set [2], the folding enthalpy is -33.1 kcal/mol.

For GCAAGGGGAAACCCCTGC (((.(((....))).))), in data set [1], the Tm was found to be 51.1 °C. Besides, the folding enthalpy in data set [2] was -27.4 kcal/mol.

Regarding GCAAGGGGAAACCCTCGC ((.((((....)))).)), in data set [1], the Tm was determined as 45 °C. In addition, the folding enthalpy in data set [2] is -23.4 kcal/mol.

Consider GCAAGTGGAAACGCTTGC (((((.(....).))))), for which the Tm in data set [1] turned out to be 54.9 °C. Further, the folding enthalpy in data set [2] was -39.1 kcal/mol.

For GCAAGTTCGAAAGAATGC (((..(((....)))))), the Tm in data set [1] was 27.3 °C. For the same sequence, in data set [2], the folding enthalpy was -11.8 kcal/mol.

On to GCAATAGGAAACCATTGC (((((.(....).))))), for which the Tm in data set [1] is 39.2 °C. For the same sequence, in data set [2], the folding enthalpy is -28 kcal/mol.

Turning to GCAATCACGAAAGTGTGC (((..(((....)))))), the Tm in data set [1] came out at 39.9 °C. The folding enthalpy in data set [2] is -19.5 kcal/mol.

Regarding GCAATCCGAAAGGACTGC (((.(((....))).))), the Tm in data set [1] was 49.8 °C. For the same sequence, the folding enthalpy in data set [2] is -17.6 kcal/mol.

With GCAATCCGAAAGGAGTGC (((.(((....))).))), in data set [1], the Tm turned out to be 61.1 °C. In data set [2], the folding enthalpy is -48 kcal/mol.

GCAATCGAAAGATCTGC ((((((....))).))): the Tm in data set [1] is 35.2 °C. The folding enthalpy in data set [2] is -18 kcal/mol.

As for GCAATCGAAAGATTGC ((((((....)))))), the Tm in data set [1] is 64 °C. Also, the folding enthalpy in data set [2] is -42.2 kcal/mol.

Turning to GCAATCGAAAGATTTTGC ((((((....)))..))), in data set [1], the Tm came out at 28.8 °C. In addition, the folding enthalpy in data set [2] was -14.8 kcal/mol.

On to GCAATCGGAAACGATCAC (..((((....))))..), for which, in data set [1], the Tm is 25.1 °C. Moreover, the folding enthalpy in data set [2] is -12 kcal/mol.

On to GCAATGCCGAAAGGCTGC (((..(((....)))))), for which, in data set [1], the Tm was determined as 49.1 °C. Also, the folding enthalpy in data set [2] is -15.6 kcal/mol.

On to GCAATGCGAAAGCAAGGC ((..(((....)))..)), for which the Tm in data set [1] is 43.7 °C. In addition, the folding enthalpy in data set [2] is -18.7 kcal/mol.

As for GCAATGCGAAAGCACGGC ((..(((....)))..)), the Tm in data set [1] came out at 36.3 °C. Also, the folding enthalpy in data set [2] is -19.9 kcal/mol.

Turning to GCAATGCGAAAGCATGC (((.(((....)))))), the Tm in data set [1] was 63 °C. The folding enthalpy in data set [2] is -22.9 kcal/mol.

As for GCAATGCGAAAGCGTGGC ((.(.((....)).).)), the Tm in data set [1] is 56.6 °C. The folding enthalpy in data set [2] is -33.7 kcal/mol.

On to GCAATGCGAAAGCTTTGC ((((.((....)).)))), for which the Tm in data set [1] is 63 °C. For the same sequence, the folding enthalpy in data set [2] was -39.1 kcal/mol.

Regarding GCAATGGGAAACCATCAC (..((((....))))..), in data set [1], the Tm came out at 22.8 °C. Besides, the folding enthalpy in data set [2] was -10.7 kcal/mol.

Turning to GCAATGGGAAACCATTAC (.(((((....))))).), in data set [1], the Tm is 33.9 °C. Further, the folding enthalpy in data set [2] is -14.9 kcal/mol.

In the case of GCAATGGGAAACCATTGC (((((((....))))))), in data set [1], the Tm came to 66.2 °C. In addition, in data set [2], the folding enthalpy is -39.2 kcal/mol.

Regarding GCAATTACGAAAGTATGC (((..(((....)))))), the Tm in data set [1] came to 31.1 °C. Besides, the folding enthalpy in data set [2] is -20.3 kcal/mol.

GCAATTCCGAAAGGATGC (((..(((....)))))): the Tm in data set [1] worked out at 38 °C. Besides, in data set [2], the folding enthalpy is -21.5 kcal/mol.

For GCAATTCGAAAGAAGTGC (((.(((....))).))), in data set [1], the Tm stood at 52.4 °C. For the same sequence, in data set [2], the folding enthalpy is -34.6 kcal/mol.

As to GCACAAGGAAACCTGTGC (((((.(....).))))), the Tm in data set [1] stood at 50.5 °C. Moreover, the folding enthalpy in data set [2] was -34 kcal/mol.

GCACAAGGAAACTTGTAC (.(((((....))))).): in data set [1], the Tm turned out to be 32.9 °C. Also, in data set [2], the folding enthalpy is -20.6 kcal/mol.

With GCACAATCGAAAGATTGC (((..(((....)))))), the Tm in data set [1] stood at 34.5 °C. In addition, the folding enthalpy in data set [2] was -10.3 kcal/mol.

For GCACACACGAAAGTGTGC (((..(((....)))))), the Tm in data set [1] stood at 57.7 °C. Besides, in data set [2], the folding enthalpy is -11.6 kcal/mol.

Regarding GCACACGAAAGTGACTGC ((((((....)))..))), the Tm in data set [1] turned out to be 37.6 °C. For the same sequence, the folding enthalpy in data set [2] was -17.9 kcal/mol.

In the case of GCACACGAAAGTGGCTGC ((((((....)))..))), in data set [1], the Tm was found to be 54.3 °C. Moreover, the folding enthalpy in data set [2] was -20.7 kcal/mol.

The values are drawn from the array DNA melting data of Ke et al. (doi:10.1101/2024.01.08.574731).
